The structures appear in SMILES notation. Active and inactive are the calls of the source. No cut-off for these calls is given here. Residues, ends and D or L forms follow the SMILES beside them. *: point of attachment. Boc = CC(C)(C)OC(=O)*; Bn = c1ccc(C*)cc1

Data on 44 compounds can be found in ChEMBL document CHEMBL4396968, “Small-molecule inhibitors of nisin resistance protein NSR from the human pathogen Streptococcus agalactiae” (Bioorg Med Chem, 2019).

For series [1], the system named is Streptococcus agalactiae. As to the kind of experiment: Inhibition of Streptococcus agalactiae NSR transfected in Lactococcus lactis NZ9000 cells assessed as potentiation of nisin-induced growth inhibition by measuring reduction in nisin IC50 at 300 uM incubated for 5 hrs by optical density based assay relative to nisin alone. In outline: (§1)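 SaNSR-expressing L. lactis NZ9000 preincubated at OD595 0.1 with fixed compound (120 or 300 µM), mixed with serial nisin dilutions, and read by OD595 after 5 h at 30 °C. Nisin IC50 taken from dose-response curves. Expressed as % ratio of the IC50 with compound to the IC50 of the same strain without it; ≥3 independent experiments.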

For series [2], the system named is Streptococcus agalactiae. As to the kind of experiment: Inhibition of Streptococcus agalactiae NSR transfected in Lactococcus lactis NZ9000 cells assessed as potentiation of nisin-induced growth inhibition by measuring reduction in nisin IC50 at 120 uM incubated for 5 hrs by optical density based assay relative to nisin alone. In outline: as §1
The subject of series [3] is Streptococcus agalactiae. As to the kind of experiment: Inhibition of Streptococcus agalactiae NSR transfected in Lactococcus lactis NZ9000 cells assessed as bacterial growth inhibition at 150 uM incubated for 5 hrs by optical density based assay in presence of 30 nM nisin. The procedure, abridged: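 L. lactis NZ9000 carrying the SaNSR plasmid, and an empty-plasmid control strain, grown overnight in GM17 with 5 µg/ml erythromycin and 1 ng/ml nisin. Diluted to OD595 0.1 and preincubated 30 min at 30 °C, then exposed to compound plus 30 nM nisin for 5 h at 30 °C. Specific inhibition is the OD ratio between strains as %; ≥3 independent experiments.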

Series [4] deals with Streptococcus agalactiae COH1. The series can be described thus: Binding affinity to N-terminal 8xHis-tagged Streptococcus agalactiae COH1 NSR30 (30 amino acids deletion at N-terminal transmembrane region) expressed in Escherichia coli BL21 (DE3) cells at 18 mM by STD NMR method. To be noted: 1.8 mM, in the assay text read “1.8 mM” for “18 mM”. In outline:
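His-tagged SaNSR30 induced with 1 mM IPTG at OD600 0.8–1.0 and expressed overnight at 18 °C. Purified by metal-affinity chromatography with 150 mM histidine elution, then size exclusion in 25 mM MES pH 6, 150 mM NaCl.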

Series [5] deals with Lactococcus lactis. The series can be described thus: Growth inhibition of Lactococcus lactis NZ9000 transfected with Streptococcus agalactiae NSR at 300 uM incubated for 5 hrs in absence of nisin by optical density based assay. It counts as organism-based. To be noted: in vivo.

A word on the inhibition: it is the share of the control response that was lost under treatment. With `O=C(Nc1ccc(C(F)(F)F)cc1)NC1(CO)CCOCC1`, the inhibition in series [1] and in series [2] was less than 1% throughout. As for `O=C(CNC(=O)c1ccc2c(c1)OCO2)NCCc1c[nH]c2ccccc12`, in series [3], the inhibition was less than 1%. With `O=C(CCn1c(=O)oc2cc(Cl)ccc21)Nc1ccc(N2CCOCC2)nc1`, the inhibition in series [3] came to 19%. For `Cc1cc(C)c(S(=O)(=O)N2CCCC2CNC(=O)C(=O)Nc2ccccc2C#N)c(C)c1` (centres undefined), in series [3], the inhibition is less than 1%. Take `CCCC(=O)Nc1ccc(CNC(=O)NCC(CO)Cc2ccc(C)cc2)cc1` (centres undefined): in series [3], the inhibition was 19.6%. On the same count and under the same terms, in the case of `CCN(CC)Cc1ccc(CNC(=O)NCc2ccc(Cn3ccnc3)cc2)cc1` it was less than 1%.

Consider `O=C(CC1NC(=O)c2ccccc2NC1=O)NCc1nc(-c2ccccc2Cl)no1` (centres undefined), for which the inhibition in series [3] was less than 1%.

In the case of `CC(CO)NC(=O)Nc1ccc(C(F)(F)F)cc1` (centres undefined), the inhibition in series [1] was less than 1%. As for `CC(CO)(CO)NC(=O)NC1CCCCC1`, in series [1], the inhibition is less than 1%. On to `CC(=O)Nc1ccc(NC(=O)CSc2nc3ccccc3c(=O)n2-c2ccccc2)cc1`, for which the inhibition in series [3] is 7.58%. Regarding `CC1CCc2nc(NC(=O)c3ccccc3NC(=O)CSc3nccn3C)sc2C1` (centres undefined), the inhibition in series [3] amounted to 1.38%. For the compound `CCc1ccc(NC(=O)C(=O)NCC(c2ccc3c(c2)OCO3)N2CCN(C)CC2)cc1` (centres undefined), the inhibition in series [3] is 6.03%.

As to `COc1ccccc1-n1cc(C(=O)N2Cc3nc[nH]c3CC2C(=O)O)cn1` (centres undefined), in series [3], the inhibition is 10.8%. For `OC(CNc1ccccc1Cl)COc1ccc(OCC(O)CNc2ccccc2Cl)cc1` (centres undefined), the inhibition in series [3] was less than 1%. In the case of `N#Cc1ccc(NC(=O)NCCNC(=O)Nc2ccc(C#N)cc2)cc1`, in series [1], the inhibition is less than 1%. Consider `CNC(=O)CNC(=O)c1cccc(S(=O)(=O)NC(C)c2ccccc2)c1` (centres undefined), for which the inhibition in series [3] came to 7.92%. As for `CC(O)C(NC(=O)C(Cc1ccc(OCc2ccccc2)cc1)NC(=O)CNC(=O)OC(C)(C)C)C(N)=O` (stereo not drawn) (Boc-Gly-Tyr(Bn)-Thr-NH2; configuration not given here), the inhibition in series [3] came out at 17.5%.

For the compound `O=C(NCc1ccccc1)C(=Cc1ccc(O)c(O)c1)C(=O)NCc1ccccc1`, the results for the inhibition in series [1] and in series [3] were 32.2% and 16.9%, respectively.

On to `O=C(NCC(O)c1ccc(O)cc1)C(=O)Nc1ccccc1O` (centres undefined), for which the inhibition in series [3] was 13.6%. Regarding `CC(CO)NC(=O)Nc1ccc(Cl)cc1` (centres undefined), the inhibition in series [1] is less than 1%.

As to `Cc1ccc(-n2nc(C)c(NC(=O)Cn3cnc4c3c(=O)n(C)c(=O)n4C)c2C)cc1`, in series [3], the inhibition is 14.2%.

Turning to `N#Cc1ccc(NC(=O)NC(CO)c2ccccc2)cc1` (centres undefined), the inhibition came to 13.5% in series [1] and 8.1% in series [2].

For the compound `CCc1cc(=O)[nH]c(-n2nc(C)cc2NC(=O)C(=O)NCCc2ccccc2)n1`, the inhibition in series [3] was less than 1%. Still for that read-out and setting: in the case of `COc1ccc(C2(CNC(=O)c3cn(C(C)C)c(=O)c4ccccc34)CCOCC2)cc1` it was 4.86%. As to `CC(C)(CO)NC(=O)NCC12CC3CC(CC(C3)C1)C2`, the results for the inhibition in series [1] and in series [2] were 8.5% and 4%, respectively. Regarding `Cc1cc(C)nc(NC(Cc2ccccc2)C(=O)NCc2nc3ccccc3[nH]2)n1` (centres undefined), the inhibition in series [3] was less than 1%. The same measure, in the same setting: in the case of `CCn1c(=O)n(CCC(=O)Nc2nc(-c3ccc4c(c3)CCO4)cs2)c2ccccc21` it was less than 1%; in that of `COc1ccc2[nH]cc(CCNC(=O)CC3C(=O)Nc4c3c(=O)n(C)c(=O)n4C)c2c1` (centres undefined), 11.3%. Regarding `CC(C)NC(=O)Nc1ccc(Cl)cc1`, the inhibition in series [1] was less than 1%. As to `CCCCn1nc(C(=O)N[C@@H](Cc2c[nH]c3ccccc23)C(=O)O)c2ccccc2c1=O`, in series [3], the inhibition amounted to 3.21%.

`CCC(CC)(CO)NC(=O)Nc1cccc(Oc2ccccc2)c1`: in series [1], the inhibition was less than 1%. For `CC(CO)(CO)NC(=O)Nc1ccc(Cl)c(Br)c1`, the result in series [4] was Active. For the same compound, the inhibition in series [2] stood at 50.5%; in series [3] it was 57.9%. In series [5], the “growth inhibition (GI)” value is reported as “Toxic”. On to `COc1ccc(-c2cc(N3CCCN(C(=O)C4(c5ccc(OC)cc5)CC4)CC3)[nH]n2)cc1`, for which the results for the inhibition in series [1] and in series [3] were 20.5% and 20.7%, respectively. Consider `CC(C(=O)NC(CO)(CO)CO)c1ccc2c(c1)[nH]c1ccc(Cl)cc12` (centres undefined), for which the inhibition in series [3] was determined as 8.21%. Consider `CCCCc1ccc(NC(=O)CN2C(=O)NC(C)(Cc3ccc(OC)c(OC)c3)C2=O)cc1` (centres undefined), for which the inhibition in series [3] came out at 14.1%. Consider `CC(O)(CNC(=O)NCC[S+]([O-])c1ccccc1)c1ccco1` (centres undefined), for which, in series [3], the inhibition worked out at 13.4%. On the same count and under the same terms, in the case of `Cc1[nH]c(SCC(=O)Nc2[nH]c(Cc3ccccc3)c(C)c2C#N)nc1Cc1ccccc1` it was 15.3%. Regarding `O=C(Nc1ccccc1C(F)(F)F)NC(CO)(CO)C(F)(F)F`, the inhibition in series [1] and in series [2] was less than 1% in each case.

As for `COc1ccc(C2(CNC(=O)C(=O)Nc3ccc(Br)cc3)CCOCC2)cc1`, the inhibition in series [3] is less than 1%. Same read-out and setting: in the case of `Cc1ccc2c(c1)-c1c(cnn1CC(=O)NC(C)c1ccc3c(c1)OCCO3)CO2` (centres undefined) it was less than 1%. In the case of `Cc1cc(C)c2c(=O)n(CC(=O)Nc3ccc(C(C)C)cc3)c(=O)n(Cc3ccco3)c2n1`, the inhibition in series [3] was less than 1%. As to `Cc1cc(C)c2c(C)nn(-c3ccc(NC(=O)CCc4nc5ccccc5c(=O)[nH]4)cc3)c2n1`, the inhibition in series [1] is 1.9%; in series [3], less than 1%. Take `O=C(CC[C@H]1NC(=O)c2ccccc2NC1=O)NCc1nc2ccccc2[nH]1`: in series [3], the inhibition is 9.95%. The same measure, in the same setting: the result for `O=C(Cn1cnc2c(oc3ccccc32)c1=O)NCc1ccccc1Cn1ccnc1` reads less than 1%.
